E-sel inducer: E-selectin induction on HUVECs | P16581 | AID 686992 | activation, % at 7.58 µM | 0.37% of 260,000 active | HUVEC E-selectin immunofluorescence imaging; normalized: neutral wells 0, TNF-alpha wells 100;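 active = mean E-selectin-positive cell signal at least 10% of the positive control, reached in at least 60% of replicates, without over 20% cell loss; inconclusive = no rule given, readout overlaps actives, possibly toxicity-flagged; inactive = the rest, including those meeting only one limit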
Target sequence (P16581 whole entry, looked up): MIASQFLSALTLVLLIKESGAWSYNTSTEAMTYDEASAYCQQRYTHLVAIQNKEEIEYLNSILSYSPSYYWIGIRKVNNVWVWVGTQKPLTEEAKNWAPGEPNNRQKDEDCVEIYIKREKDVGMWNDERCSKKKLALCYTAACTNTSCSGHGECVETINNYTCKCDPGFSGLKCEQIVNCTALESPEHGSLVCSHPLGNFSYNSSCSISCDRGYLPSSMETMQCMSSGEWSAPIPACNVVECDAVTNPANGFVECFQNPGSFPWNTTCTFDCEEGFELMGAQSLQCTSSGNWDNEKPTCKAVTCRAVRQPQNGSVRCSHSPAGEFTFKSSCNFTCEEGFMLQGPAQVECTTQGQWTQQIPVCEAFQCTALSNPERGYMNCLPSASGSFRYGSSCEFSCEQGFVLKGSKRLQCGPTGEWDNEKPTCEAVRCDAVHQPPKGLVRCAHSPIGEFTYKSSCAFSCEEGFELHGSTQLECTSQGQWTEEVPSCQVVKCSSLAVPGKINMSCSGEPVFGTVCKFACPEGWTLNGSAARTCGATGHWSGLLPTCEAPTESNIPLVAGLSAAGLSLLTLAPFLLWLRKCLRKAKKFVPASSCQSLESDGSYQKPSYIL
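material = human umbilical vein endothelial cells (HUVEC), E-selectin induction | quantity = 3,000 cells/well | medium = EGM-2 growth medium on 0.1% gelatin-coated wells | technique = immunofluorescence imaging | read-out basis = % PE-positive cells | control set = TNF-alpha positive control, DMSO neutral control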
XiGFP reactiv: X-chromosome reactivation activator. XiGFP mouse fibroblasts, % GFP-positive cells imaging, 3 d; cells co-treated with 5-aza-dC sensitizer; scaled so ellipticine positive control = 100%. 0.055% of 360,000 active. activation, % at 7.58 µM;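 active = mean normalized replicate activation at least 10% and every replicate at or above 10%; inconclusive = only one of the two criteria met; inactive = mean below 10% and not all replicates reach 10%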;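 also: 0% = median of on-plate neutral control wells and 100% = ellipticine 6 µM median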
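Material: SV40-immortalized XiGFP fibroblast cells, line 68-5-11 | Buffer or medium: DMEM containing 5-aza-dC | Dosing: One concentration, pinned | Times: 3 d treatment, 15 min room-temperature fixation | Controls: Ellipticine 6 µM positive control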
DENV2 CPE rescue: protects cells from dengue virus 2 cytopathic effect; 1.7% of 350,000 active; CPE inhibition, % at 9.99 µM; AID 651640; DENV2-infected cells, cytopathic effect rescue, plate reader; in the data active = CPE inhibition above about 20%, passing the limit was not always enough; inconclusive = no clear call, values can overlap the other calls; tested in BHK-21 cells;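 also: 0% = median of neutral control wells and 100% = median of positive control wells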
S100A4 inh HTS: blocks human S100A4 binding to myosin IIA peptide | P26447 | S100A4/TAMRA-MyoIIA peptide fluorescence polarization | inhibition, % at 10.7 µM | 0.14% of 360,000 active | AID 652163;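 active = mean inhibition of at least 70% across replicates, with every replicate also reaching that level; inconclusive = mean inhibition reaches 70% but some replicates fall short; inactive = mean inhibition below 70%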
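Test system – S100A4 monomer (human) · Compound – single-point compound testing · Schedule – 5 min incubation before reading · Probe or stimulus – TAMRA-labelled myosin IIA heavy-chain peptide probe, 5 nM · Benchmarks – neutral control DMSO, positive control TFP · Medium – Calcium-containing HEPES buffer, pH 7.2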
The depositor's hits bear a star; ? = inconclusive; nt = not tested or not shown; ! = a repeat was not active. The list is not random: actives were taken first. Their share in the collection is about 2%.

SMILES	E-sel inducer	XiGFP reactiv	DENV2 CPE rescue	S100A4 inh HTS
C[C@@H]1CN([C@H](C)CO)C(=O)c2cc(NC(=O)C3CCCCC3)ccc2O[C@@H](C)CCCCO[C@@H]1CN(C)C(=O)c1ccccc1	0	0	20	3
Cc1noc(C)c1S(=O)(=O)Nc1ccc2c(c1)C(=O)N([C@H](C)CO)C[C@H](C)[C@H](CN(C)Cc1ccncc1)OCCCC[C@@H](C)O2	1	0	26*	2
Cc1cccc(S(=O)(=O)N(C)C[C@H]2OCc3cn(nn3)CCCC(=O)N([C@H](C)CO)C[C@@H]2C)c1	0	0	0	-15
COc1ccccc1N1C(=O)c2ccccc2NC1c1ccc(O)cc1 (stereo not drawn)	0	0	5	-2
CCCCN(C(=O)c1ccc(COc2ccccc2)o1)c1c(N)n(CC(C)C)c(=O)[nH]c1=O	0	0	?	-1
CN1C2CCC1CC(NS(=O)(=O)c1cc(Cl)c(Cl)cc1Cl)C2 (stereo not drawn)	-1	0	3	-3
CN1C[C@@H]2[C@@H]3C(=O)N(Cc4ccccc4)C(=O)[C@@H]3[C@](C)(C1=O)N2C(=O)c1ccc(C(F)(F)F)cc1	0	0	12	1
Cc1ccc(C(=O)O)cc1-c1ccc(/C=C2\SC(=O)N(CC(=O)Nc3ccccc3)C2=O)o1	nt	0	-2	4
COc1ccc(CCNC(=O)CS(=O)(=O)c2cn(CC(=O)N3CCOCC3)c3ccccc23)cc1OC	1	1	3	7
CCCC(=O)Nc1ccc2c(c1)C(=O)N(C)C[C@@H](OC)[C@@H](C)CN(Cc1ccc(-c3ccccn3)cc1)[C@@H](C)CO2	2	1	-6	5
C[C@H]1CN([C@@H](C)CO)C(=O)c2cc(NC(=O)CCCCCC(=O)Nc3ccccc3N)ccc2O[C@@H]1CN(C)S(=O)(=O)c1cccs1	nt	0	0	-13
CC1(C)CC(=O)C2=C(C1)Nc1cc3c(cc1C2c1ccc2c(c1)OCO2)OCO3 (stereo not drawn)	nt	0	38*	0
O=C(C[C@@H]1CC[C@H]2[C@@H](COC[C@@H](O)CN2Cc2cccc(C(F)(F)F)c2)O1)NCCc1ccccc1	0	0	26*	5
Cc1cccc(OCC(=O)NCc2ccccc2)c1	nt	0	?	0
CC(C)=CCOc1c2ccoc2cc2oc(=O)ccc12	nt	nt	125*	-4
CCOC(=O)c1sc(NC(=O)CN2C(=O)C3CC=CCC3C2=O)nc1C (stereo not drawn)	151*	0	-1	3
N#C[C@@H]1[C@H](c2ccc(C3=CCCCC3)cc2)[C@@H](CO)N1C(=O)NC1CCCC1	0	0	-1	-23
COc1ccc2c3c(n(C)c2c1)[C@H](CO)N(C(=O)CN1CCOCC1)CC31CCN(C(=O)Nc2cccc(F)c2)CC1	0	?	33*	-40
CCOC(=O)C1=CN(CC)S(=O)(=O)NC1c1cccc(OC)c1 (stereo not drawn)	nt	0	24*	-7
C[C@@H]1CN([C@H](C)CO)C(=O)c2cccc(NC(=O)C3CC3)c2O[C@H]1CN(C)S(=O)(=O)c1cccs1	0	0	34*	-2
CC(C)N(CCC#N)C(=O)Nc1ccc2c(c1)CCO2	74*	0	0	-6
CO[C@H]1CN(C)C(=O)c2ccc(NC(=O)c3ccccc3)cc2OC[C@@H](C)N(C)C[C@@H]1C	0	0	-2	1
C[C@@H]1CN([C@@H](C)CO)S(=O)(=O)c2ccc(-c3ccncc3)cc2O[C@@H]1CN(C)C(=O)CC1CC1	0	-2	-1	-3
COc1ccc2c3c(n(C)c2c1)[C@@H](CO)N(S(C)(=O)=O)CC31CCN(CC2CCCC2)CC1	0	0	56*	-2
C=CCNC(=O)[C@@H]1[C@H]2C(=O)O[C@H](c3ccccc3)[C@H](c3ccccc3)N2[C@H](c2ccc(O)cc2)[C@@]12C(=O)Nc1ccc(C#CCC(C(=O)OC)C(=O)OC)cc12	nt	nt	32*	-1
SMILES	E-sel inducer	XiGFP reactiv	DENV2 CPE rescue	S100A4 inh HTS
CC(C)c1ccc(NC(=O)Nc2nc(C(N)CCc3ccccc3)cs2)cc1 (stereo not drawn)	1	0	37*	-1
CCOC(=O)N1CCN(C(C(=O)NC2CCCC2)C(C)C)CC1 (stereo not drawn)	0	0	30*	0
CN1C(C)(C)c2ccccc2OS1(=O)=O	0	0	25*	1
CN(C)CC(=O)N[C@@H]1CC[C@H](CCn2cc(C3CCCCC3)nn2)O[C@H]1CO	0	0	9	12
N#C[C@H]1[C@@H](c2ccc(-c3ccccc3F)cc2)[C@H](CO)N1C(=O)C1CC1	0	0	-2	0
CCN(Cc1ccccc1)C(=O)CN1C(=O)COc2ccc(S(=O)(=O)N3CCCCCC3)cc21	nt	0	-1	0
Cc1ccccc1N1Cc2ccccc2C1=O	0	0	37*	-4
C[C@@H]1CCCCO[C@H](CN(C)C(=O)Nc2ccc(C(F)(F)F)cc2)[C@H](C)CN([C@@H](C)CO)C(=O)c2cc(NC(=O)c3ccncc3)ccc2O1	0	0	22*	2
Cc1c(C(=O)NCc2ccc(C#N)cc2)sc(=O)n1Cc1ccccn1	nt	0	21*	2
COc1ccc2c3c(n(C)c2c1)[C@@H](CO)N(Cc1ccccc1)CC31CCN(C)CC1	0	0	56*	nt
C[C@@H]1CN([C@H](C)CO)C(=O)c2cc(NC(=O)CCN3CCOCC3)ccc2O[C@@H]1CN(C)C(=O)Nc1ccc2c(c1)OCO2	-3	0	50*	5
COc1ccc2c3c(n(C)c2c1)[C@@H](CO)N(C(=O)Nc1ccc(F)cc1)CC31CCN(C(=O)Cc2ccncc2)CC1	0	0	40*	-4
N#C/C(=C(/O)COc1ccccc1)c1nnc2n1CCCCC2	0	0	-5	2
C[C@H]1CCCCO[C@H](CN(C)Cc2ccc(Cl)c(Cl)c2)[C@@H](C)CN([C@@H](C)CO)C(=O)c2cc(NS(=O)(=O)c3ccccc3)ccc2O1	0	-1	-13	-7
O=C(COc1ccccc1Cc1ccccc1)Nc1cccc(S(=O)(=O)N2CCOCC2)c1	nt	0	-3	-5

Screening data (PubChem)
